ChEMBL document CHEMBL1136360, “2,5-disubstituted 3,4-dihydro-2H-benzo[b][1,4]thiazepines as potent and selective V2 arginine vasopressin receptor antagonists” (Bioorg Med Chem Lett, 2003)

Assays:
[1] = target: T1, Vasopressin V2 receptor (Homo sapiens, UniProt P30518); assay: Ability to displace [3H]arginine vasopressin in cloned human V2 receptor
Method in brief: (§1)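 Radioligand displacement of 3H-arginine vasopressin from cloned human V1a or V2 receptors. Single-concentration lines are read as percent inhibition at […].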

[2] = target: T2, Vasopressin V1a receptor (Homo sapiens, UniProt P37288); assay: Ability to displace [3H]arginine vasopressin in cloned human V1a receptor; method in brief: as §1
[3] = target: T1, Vasopressin V2 receptor; assay: Inhibition of vasopressin induced cAMP accumulation in human V2 receptor expressing cells; type: functional
Method in brief: (§2)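 Functional antagonism in cells expressing the human receptor. For V2, inhibition of vasopressin-induced cAMP accumulation. For V1a, inhibition of vasopressin-induced calcium mobilization.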

[4] = target: T2, Vasopressin V1a receptor; assay: Inhibition of vasopressin induced calcium […] in human V1a receptor expressing cells; type: functional; method in brief: as §2
[5] = system: Rattus norvegicus; assay: Effect on urine volume at a dose of 10 mg/kg in hydrated 10 male rats was determined; type: functional
Method in brief: (§3)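 Conscious, hydrated male Sprague–Dawley rats dosed orally with test compound in 0.5% hydroxypropyl-methylcellulose vehicle, or with vehicle alone (3–100 mg/kg). Urine collected over 4 h. Urine volume (mL) and osmolality (mOsmol/Kg) reported as mean with error, about 10 animals per group. Significance judged at p<0.05 versus vehicle.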

[6] = system: Rattus norvegicus; assay: Effect on urine volume at a dose of 30 mg/kg in hydrated 10 male rats was determined; type: functional; method in brief: as §3
[7] = system: Rattus norvegicus; assay: Effect on urine volume at a dose of 3 mg/kg in hydrated 10 male rats was determined; type: functional; method in brief: as §3
[8] = system: Rattus norvegicus; assay: Effect on urine osmolality at a dose of 100 mg/kg in hydrated 10 male rats was determined; type: functional; method in brief: as §3
[9] = system: Rattus norvegicus; assay: Effect on urine osmolality at a dose of 10 mg/kg in hydrated 10 male rats was determined; type: functional; method in brief: as §3
[10] = system: Rattus norvegicus; assay: Effect on urine osmolality at a dose of 30 mg/kg in hydrated 10 male rats was determined; type: functional; method in brief: as §3
[11] = system: Rattus norvegicus; assay: Effect on urine osmolality at a dose of 3 mg/kg in hydrated 10 male rats was determined; type: functional; method in brief: as §3
[12] = system: Rattus norvegicus; assay: Effect on urine volume at a dose of 100 mg/kg in hydrated 10 male rats was determined

T1 sequence (P30518 whole entry): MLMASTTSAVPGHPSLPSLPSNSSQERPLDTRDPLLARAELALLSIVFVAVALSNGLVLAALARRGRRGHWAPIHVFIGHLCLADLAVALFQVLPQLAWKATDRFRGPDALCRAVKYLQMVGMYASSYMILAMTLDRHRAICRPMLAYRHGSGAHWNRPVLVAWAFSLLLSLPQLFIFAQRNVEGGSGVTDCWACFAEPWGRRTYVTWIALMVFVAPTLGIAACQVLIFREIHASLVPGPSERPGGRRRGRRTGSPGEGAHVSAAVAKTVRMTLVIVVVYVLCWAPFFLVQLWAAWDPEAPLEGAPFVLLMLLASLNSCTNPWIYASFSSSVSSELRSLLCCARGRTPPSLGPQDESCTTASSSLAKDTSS
T2 sequence (P37288 whole entry): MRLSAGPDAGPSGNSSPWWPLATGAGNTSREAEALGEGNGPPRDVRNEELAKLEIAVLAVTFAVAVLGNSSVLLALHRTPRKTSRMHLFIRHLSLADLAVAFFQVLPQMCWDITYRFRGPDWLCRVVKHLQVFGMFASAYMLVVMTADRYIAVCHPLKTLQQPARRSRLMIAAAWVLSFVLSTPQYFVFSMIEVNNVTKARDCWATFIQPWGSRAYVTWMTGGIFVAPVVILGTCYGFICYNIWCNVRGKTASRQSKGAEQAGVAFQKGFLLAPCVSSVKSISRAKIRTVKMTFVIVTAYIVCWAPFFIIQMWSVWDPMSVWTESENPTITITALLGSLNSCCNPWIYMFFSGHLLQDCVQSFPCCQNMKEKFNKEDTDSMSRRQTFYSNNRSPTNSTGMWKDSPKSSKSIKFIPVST

SMILES | IC50 [1] [nM] | IC50 [2] [nM] | IC50 [3] [nM] | IC50 [4] [nM] | also measured
CN(C)CC1CCN(C(=O)c2ccc(NC(=O)c3ccccc3-c3ccccc3)cc2)c2ccccc2S1 (centres undefined) | 430 | 1200 |  |  | 
O=C(O)C[C@H]1CCN(C(=O)c2ccc(NC(=O)c3ccccc3-c3ccccc3)cc2)c2ccccc2S1 | 7 | 440 | 36 | 2130 | 
O=C(Nc1ccc(C(=O)N2CCC(CCF)Sc3ccccc32)cc1)c1ccccc1-c1ccccc1 (centres undefined) | 85 | 180 |  |  | 
O=C(O)C[C@@H]1CCN(C(=O)c2ccc(NC(=O)c3ccccc3-c3ccccc3)cc2)c2ccccc2S1 | 8 | 1140 | 30 | 1760 | Urine volume [5]: 7.3 mL; Urine volume [6]: 15.7 mL; Urine volume [7]: 2.2 mL; Urine osmolality [8]: 177 mOsmol kg-1; Urine osmolality [9]: 299 mOsmol kg-1; Urine osmolality [10]: 161 mOsmol kg-1; Urine osmolality [11]: 529 mOsmol kg-1; Urine volume [12]: 13.8 mL
O=C(O)CC[C@@H]1CCN(C(=O)c2ccc(NC(=O)c3ccccc3-c3ccccc3)cc2)c2ccccc2S1 | 16 | 314 | 40 | 4630 | 
O=C(O)CC1CCN(C(=O)c2ccc(NC(=O)c3ccccc3-c3ccccc3)cc2)c2ccccc2S1 (centres undefined) | 7 | 729 | 40 | 740 | 
O=C(Nc1ccc(C(=O)N2CCC(CCS(=O)(=O)O)Sc3ccccc32)cc1)c1ccccc1-c1ccccc1 (centres undefined) |  | 1150 |  |  | 

The next molecules have a lower IC50 [2] than those just listed; values first:

IC50 [1] [nM] | IC50 [2] [nM] | IC50 [3] [nM] | IC50 [4] [nM] | SMILES | also measured
100 | 160 |  |  | O=C(Nc1ccc(C(=O)N2CCC(CC(F)F)Sc3ccccc32)cc1)c1ccccc1-c1ccccc1 (centres undefined) | 
15 | 140 | 30 | 2010 | O=C(O)CC[C@H]1CCN(C(=O)c2ccc(NC(=O)c3ccccc3-c3ccccc3)cc2)c2ccccc2S1 | 
8 | 97 | 100 | 150 | O=C(Nc1ccc(C(=O)N2CCC(CCO)Sc3ccccc32)cc1)c1ccccc1-c1ccccc1 (centres undefined) | 
